According to ChEMBL document CHEMBL4229391, “Divergent synthesis of thapsigargin analogs” (Bioorg Med Chem Lett, 2018):

Legend:
Format in all cases: cell-based
[1] = Inhibition of SERCA in human HeLa cells assessed as increase in cytosolic calcium level measured over 300 secs by Fluo-4 NW dye based FLIPR analysis
Outline: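 Fluo-4 NW-loaded HeLa cells (25,000/well, overnight culture in MEM/10% FBS) received 10-point titrations (10 uM – 38 pM in-assay) in HBSS/20 mM HEPES. Fluorescence was recorded for 300 s. Peak signals, normalized to thapsigargin and 0.2% DMSO buffer controls, were fitted to a log agonist-response model. The midpoint concentration is reported as IC50. Values are mean ± SD of three independent determinations, each run in duplicate.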

HeLa [2] = assay: Inhibition of SERCA in human HeLa cells assessed as increase in cytosolic calcium level at 1.00 x 10^-5M measured over 300 secs by Fluo-4 NW dye based FLIPR analysis relative to control
Outline: (§1)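 HeLa cells were seeded at 25,000/well in MEM + 10% FBS and grown overnight at 37°C, 5% CO2. They were loaded with Fluo-4 NW (30 min at 37°C, then 30 min at RT). Compound was added in HBSS/20 mM HEPES, one point of a 10-point in-assay range (10 uM – 38 pM). Fluorescence (ex 470-495, em 515-575 nm) was read for 300 s. Peak signal was normalized to thapsigargin (=100%) and buffer (0.2% DMSO) controls.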

HeLa [3] = assay: Inhibition of SERCA in human HeLa cells assessed as increase in cytosolic calcium level at 2.50 x 10^-6M measured over 300 secs by Fluo-4 NW dye based FLIPR analysis relative to control; outline: as §1
HeLa [4] = assay: Inhibition of SERCA in human HeLa cells assessed as increase in cytosolic calcium level at 6.25 x 10^-7M measured over 300 secs by Fluo-4 NW dye based FLIPR analysis relative to control; outline: as §1
HeLa [5] = assay: Inhibition of SERCA in human HeLa cells assessed as increase in cytosolic calcium level at 1.56 x 10^-7M measured over 300 secs by Fluo-4 NW dye based FLIPR analysis relative to control; outline: as §1
HeLa [6] = assay: Inhibition of SERCA in human HeLa cells assessed as increase in cytosolic calcium level at 3.91 x 10^-8M measured over 300 secs by Fluo-4 NW dye based FLIPR analysis relative to control; outline: as §1
HeLa [7] = assay: Inhibition of SERCA in human HeLa cells assessed as increase in cytosolic calcium level at 3.81 x 10^-11M measured over 300 secs by Fluo-4 NW dye based FLIPR analysis relative to control; outline: as §1
HeLa [8] = assay: Inhibition of SERCA in human HeLa cells assessed as increase in cytosolic calcium level at 9.77 x 10^-9M measured over 300 secs by Fluo-4 NW dye based FLIPR analysis relative to control
Outline: (§2)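 HeLa cells seeded at 25,000/well in MEM + 10% FBS and kept overnight at 37°C, 5% CO2. They were loaded with FLUO-4 NW (30 min 37°C, then 30 min RT) in HBSS/20 mM HEPES. Compounds were added from DMSO in a 10-point titration (in-assay 10 uM–38 pM). Fluorescence (ex 470-495, em 515-575 nm) was read 300 s. Signal maxima were normalized to thapsigargin (100%) and buffer/0.2% DMSO controls. Three independent runs in duplicate.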

HeLa [9] = assay: Inhibition of SERCA in human HeLa cells assessed as increase in cytosolic calcium level at 2.44 x 10^-9M measured over 300 secs by Fluo-4 NW dye based FLIPR analysis relative to control; outline: as §2
HeLa [10] = assay: Inhibition of SERCA in human HeLa cells assessed as increase in cytosolic calcium level at 6.10 x 10^-10M measured over 300 secs by Fluo-4 NW dye based FLIPR analysis relative to control; outline: as §2
HeLa [11] = assay: Inhibition of SERCA in human HeLa cells assessed as increase in cytosolic calcium level at 1.53 x 10^-10M measured over 300 secs by Fluo-4 NW dye based FLIPR analysis relative to control; outline: as §2

Compound	IC50 [1]	inhibition (HeLa [2])	inhibition (HeLa [3])	inhibition (HeLa [4])	inhibition (HeLa [5])	inhibition (HeLa [6])	inhibition (HeLa [7])	inhibition (HeLa [8])	inhibition (HeLa [9])	inhibition (HeLa [10])	inhibition (HeLa [11])
CCCCCCCC(=O)O[C@H]1[C@H]2C(=C(C)[C@@H]1OC(=O)c1cccs1)[C@@H]1OC(=O)[C@@](C)(O)[C@@]1(O)[C@@H](OC(=O)CCC)C[C@]2(C)OC(C)=O	0.0715 to 0.117 µM	92.9 to 102%	79.6 to 105%	68.8 to 103%	52.4 to 84.4%	-7.5 to 25.7%	-5.9 to 0.6%				
C/C=C(/C)C(=O)O[C@@H]1C[C@H]2C(=C1C)[C@@H]1OC(=O)[C@@](C)(O)[C@@]1(O)[C@@H](OC(=O)C=C(C)C)C[C@]2(C)OC(C)=O	0.204 to 0.268 µM	92 to 102%	87.1 to 102%	65.5 to 94.1%	12.1 to 55.6%	-1.7 to 10.7%	-2 to 1.7%	-4.7 to 4.6%	-3.4 to 4.1%	-3 to 3.3%	-3.3 to 2.6%
CCCCCCCC(=O)O[C@H]1[C@H]2C(=C(C)[C@@H]1OC(=O)[C@H](C)CC)[C@@H]1OC(=O)[C@@](C)(O)[C@@]1(O)[C@@H](OC(=O)CCC)C[C@]2(C)OC(C)=O	0.0577 to 0.104 µM	87.4 to 108%	88.1 to 106%	91.7 to 104%	71.9 to 87.8%	8.1 to 45.8%	-0.7 to 2.6%	1 to 7.1%	-1.6 to 3.6%	-0.7 to 1.9%	-4.3 to 1.5%
CCCCCCCC(=O)O[C@H]1[C@H]2C(=C(C)[C@@H]1OC(=O)c1sccc1C)[C@@H]1OC(=O)[C@@](C)(O)[C@@]1(O)[C@@H](OC(=O)CCC)C[C@]2(C)OC(C)=O	0.03 to 0.119 µM	92 to 101%	86.7 to 101%	83.7 to 102%	57 to 99.4%	-6.6 to 60.1%	-2.2 to 3.1%	-6.6 to 10%	-7.7 to 1.6%	-4.2 to 0.8%	-2.6 to 0.5%
CCCCCCCC(=O)O[C@H]1[C@H]2C(=C(C)[C@@H]1OC(=O)CC(C)C)[C@@H]1OC(=O)[C@@](C)(O)[C@@]1(O)[C@@H](OC(=O)CCC)C[C@]2(C)OC(C)=O	0.31 to 0.576 µM	89.7 to 96.6%	72.4 to 91.7%	40.2 to 84.1%			-8 to 21.4%				
C/C=C(/C)C(=O)O[C@H]1C(C)=C2[C@H]([C@@H]1OC(=O)CCCCCCC)[C@@](C)(OC(C)=O)C[C@H](OC(=O)[C@@H](C)CC)[C@@]1(O)[C@H]2OC(=O)[C@@]1(C)O	0.22 to 0.298 µM	89.4 to 110%	91.1 to 109%	88.4 to 101%	6.2 to 40.9%	2.9 to 27.6%	-2.2 to 2.4%	-1.3 to 3.8%	-1.6 to 2.8%	-3.2 to 2.2%	-4.2 to 2.5%
C/C=C(/C)C(=O)O[C@H]1C(C)=C2[C@H]([C@@H]1OC(=O)CCCCCCC)[C@@](C)(OC(C)=O)C[C@H](OC(=O)CCC)[C@@]1(O)[C@H]2OC(=O)[C@@]1(C)O [THAPSIGARGIN]	0.0285 to 0.051 µM	89 to 107%	92.9 to 105%	90.4 to 109%	67.6 to 103%	37.6 to 75.1%	-2.3 to 2.9%	-2.7 to 10.5%	-4.1 to 1.4%	-5 to 0.6%	-1.7 to 0.1%
C/C=C(/C)C(=O)O[C@H]1C(C)=C2[C@H]([C@@H]1OC(=O)CCCCC)[C@@](C)(OC(C)=O)C[C@H](OC(=O)CCC)[C@@]1(O)[C@H]2OC(=O)[C@@]1(C)O	0.073 to 0.09 µM	86.6 to 100%	91.1 to 105%	90.8 to 104%	64.9 to 94.4%	5.8 to 30.7%	-2.5 to 2%	-2.2 to 7.9%	-5.9 to 4.6%	-4.6 to 4.1%	-2.1 to 3.5%
